Experimental data published in ChEMBL document CHEMBL4411310, “Identification of a novel DGKα inhibitor for XLP-1 therapy by virtual screening” (Eur J Med Chem, 2019).
Calls of active or inactive are those of the source. The rule behind the calls is not given here.

Experiments:
[1] = molecular target: T1, Diacylglycerol kinase alpha (Homo sapiens, UniProt P23743); test: Inhibition of OST-tagged DGKalpha (unknown origin) expressed in MDCK cell homogenates assessed as residual activity at 100 uM using DAG as substrate measured after 5 mins in presence of [gamma-32P]ATP by TLC analysis relative to control; type: cell-free
T1 sequence (P23743 whole entry): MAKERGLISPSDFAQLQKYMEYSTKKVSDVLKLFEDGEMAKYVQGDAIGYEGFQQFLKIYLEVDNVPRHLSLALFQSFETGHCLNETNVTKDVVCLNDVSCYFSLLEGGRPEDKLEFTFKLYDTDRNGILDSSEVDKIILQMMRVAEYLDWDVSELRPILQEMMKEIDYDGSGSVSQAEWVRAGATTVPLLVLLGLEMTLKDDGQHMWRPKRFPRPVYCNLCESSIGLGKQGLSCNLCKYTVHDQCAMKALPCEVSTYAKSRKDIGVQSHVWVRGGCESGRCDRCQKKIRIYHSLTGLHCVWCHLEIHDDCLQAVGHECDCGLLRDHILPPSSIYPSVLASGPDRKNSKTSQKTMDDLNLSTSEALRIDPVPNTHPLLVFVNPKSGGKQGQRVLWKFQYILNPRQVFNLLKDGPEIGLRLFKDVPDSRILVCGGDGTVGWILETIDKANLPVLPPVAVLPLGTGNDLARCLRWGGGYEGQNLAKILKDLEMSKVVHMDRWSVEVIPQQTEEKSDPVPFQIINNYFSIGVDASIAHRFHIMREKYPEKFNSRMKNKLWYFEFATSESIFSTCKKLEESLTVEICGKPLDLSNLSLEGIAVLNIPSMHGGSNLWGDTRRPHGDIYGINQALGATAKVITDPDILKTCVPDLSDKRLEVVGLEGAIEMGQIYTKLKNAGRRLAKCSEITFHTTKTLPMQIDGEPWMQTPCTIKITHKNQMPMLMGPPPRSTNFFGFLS

[2] = molecular target: T1, Diacylglycerol kinase alpha; test: Inhibition of DGKalpha in human erythrocytes using OAG as substrate preincubated for 1 min followed by OAG addition and measured after 8 mins in presence of [gamma-32P]ATP; type: cell-based
[3] = molecular target: T2, 5-hydroxytryptamine receptor 2C (Homo sapiens, UniProt P28335); test: Binding affinity to 5HT2C receptor (unknown origin)
T2 sequence (P28335 whole entry): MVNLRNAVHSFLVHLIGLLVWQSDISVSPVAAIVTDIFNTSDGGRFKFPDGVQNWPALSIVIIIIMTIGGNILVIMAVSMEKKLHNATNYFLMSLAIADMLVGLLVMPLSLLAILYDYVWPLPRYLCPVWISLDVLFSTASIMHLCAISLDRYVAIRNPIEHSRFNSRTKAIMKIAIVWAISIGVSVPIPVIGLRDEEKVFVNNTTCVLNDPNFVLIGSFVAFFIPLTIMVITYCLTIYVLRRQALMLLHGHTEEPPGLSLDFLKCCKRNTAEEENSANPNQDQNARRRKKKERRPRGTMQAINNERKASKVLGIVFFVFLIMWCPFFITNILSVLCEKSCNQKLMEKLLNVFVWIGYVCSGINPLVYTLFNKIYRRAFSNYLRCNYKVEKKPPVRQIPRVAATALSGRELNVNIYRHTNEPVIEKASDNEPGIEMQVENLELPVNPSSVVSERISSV

T-cell = test: Cytotoxicity against human T cells assessed as cell death at 1 to 10 uM measured after 24 hrs propidium iodide staining based flow cytometry
Outline: (§1)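 PBL from healthy donors, activated with anti-CD3/CD28 and then kept in IL-2. siRNA (SAP or control, 200 pmol) delivered by nucleofection, then 4 days in IL-2. 10^5 cells/well in triplicate; inhibitor (1, 5, 10 μM) added 30 min before OKT3 restimulation (1–500 ng/ml) for 24 h. PI staining, fixed 30 s flow acquisition; % cell loss.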

[4] = molecular target: T1, Diacylglycerol kinase alpha; test: Inhibition of DGKalpha in OKT3-induced human T cells harboring SAP SiRNA assessed as restoration of restimulation-induced cell death at 1 to 10 uM preincubated for 30 mins followed by OKT3 stimulation and measured 24 hrs post dose by propidium iodide staining based flow cytometry; outline: as §1
[5] = molecular target: T1, Diacylglycerol kinase alpha; test: Inhibition of DGKalpha in OKT3-induced human T cells harboring SAP siRNA assessed as restoration of TCR-induced NR4A1 upregulation at 10 uM after 4 hrs by RT-PCR analysis; type: cell-based
Outline: (§2)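 Activated PBL transfected with SAP or control siRNA, 4 days in culture. Restimulated with OKT3 (10 μg/ml), with or without inhibitor at 10 μM. After 4 h, NR4A1 and NR4A3 measured by TaqMan qPCR normalised to GUSB. At least four independent experiments.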

[6] = molecular target: T1, Diacylglycerol kinase alpha; test: Inhibition of DGKalpha in PHA-induced human Jurkat cells harboring SAP ShRNA assessed as restoration of restimulation-induced cell death at 1 uM measured after 24 hrs by trypan blue exclusion method; type: cell-based
Outline: (§3)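 SAP-shRNA or control-shRNA Jurkat cells, 0.5 × 10^5 cells/well in triplicate, in wells left uncoated or precoated for 24 h at 4 °C with anti-CD3 OKT3 (50 μg/ml) or PHA-P (50 μg/ml). Inhibitor at 1 μM or DMSO control for 24 h. Live cells counted by trypan blue exclusion; % cell loss versus untreated controls. At least three experiments.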

[7] = molecular target: T1, Diacylglycerol kinase alpha; test: Inhibition of OST-tagged DGKalpha (unknown origin) expressed in MDCK cell homogenates using DAG as substrate measured after 5 mins in presence of [gamma-32P]ATP by TLC analysis; type: cell-free
Outline: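 Doxycycline-induced (1 μg/ml, 2 days) MDCK cells expressing OST-DGKα, homogenized in Hepes pH 8 buffer with EDTA, EGTA, vanadate and protease inhibitors. Initial velocity measured 5 min at 27 °C with saturating 1,2-dioleoyl-sn-glycerol and γ32P-ATP plus 25 μM unlabelled ATP and MgCl2. Stopped with HCl, lipids extracted, separated by TLC, radioactive phosphatidic acid quantified by imager. IC50 from 0.1–100 μM, ≥3 experiments, normalized fit.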

[8] = test system: Serotonin (5-HT) receptor; test: Antagonist activity at serotonin receptor in human PBMC assessed as inhibition of PMA-stimulated superoxide anion generation at 10 uM preincubated for 1 hr followed by PMA-stimulation and measured after 30 mins by spectrophotometric method; conditions: 0.5 h
Jurkat = test: Cytotoxicity against human Jurkat cells assessed as reduction in cell viability at 1 uM after 24 hrs by trypan blue exclusion assay; type: cell-based; outline: as §3
[9] = molecular target: T-cell receptor (Homo sapiens) (UniProt P04437+P01848+P04435+P03979); test: Effect on TCR signaling in OKT3-induced human T-cells harboring SiRNA assessed as restoration of restimulation-induced cell death at 1 to 10 uM preincubated for 30 mins followed by OKT3 stimulation and measured 24 hrs post dose by propidium iodide staining based flow cytometry; outline: as §1
[10] = molecular target: T1, Diacylglycerol kinase alpha; test: Inhibition of DGKalpha in OKT3-induced human Jurkat cells harboring SAP ShRNA assessed as restoration of restimulation-induced cell death at 1 uM measured after 24 hrs by trypan blue exclusion method; type: cell-based; outline: as §3
[11] = molecular target: Diacylglycerol kinase alpha (Sus scrofa, UniProt P20192); test: Inhibition of pig FLAG3-tagged DGKalpha expressed in African green monkey COS7 cells using 1,2-dioleoyl-sn-glycerol as substrate measured after 30 mins by ADP-Glo luminescence assay
Chain of Diacylglycerol kinase alpha (Sus scrofa, UniProt P20192) (P20192 whole entry): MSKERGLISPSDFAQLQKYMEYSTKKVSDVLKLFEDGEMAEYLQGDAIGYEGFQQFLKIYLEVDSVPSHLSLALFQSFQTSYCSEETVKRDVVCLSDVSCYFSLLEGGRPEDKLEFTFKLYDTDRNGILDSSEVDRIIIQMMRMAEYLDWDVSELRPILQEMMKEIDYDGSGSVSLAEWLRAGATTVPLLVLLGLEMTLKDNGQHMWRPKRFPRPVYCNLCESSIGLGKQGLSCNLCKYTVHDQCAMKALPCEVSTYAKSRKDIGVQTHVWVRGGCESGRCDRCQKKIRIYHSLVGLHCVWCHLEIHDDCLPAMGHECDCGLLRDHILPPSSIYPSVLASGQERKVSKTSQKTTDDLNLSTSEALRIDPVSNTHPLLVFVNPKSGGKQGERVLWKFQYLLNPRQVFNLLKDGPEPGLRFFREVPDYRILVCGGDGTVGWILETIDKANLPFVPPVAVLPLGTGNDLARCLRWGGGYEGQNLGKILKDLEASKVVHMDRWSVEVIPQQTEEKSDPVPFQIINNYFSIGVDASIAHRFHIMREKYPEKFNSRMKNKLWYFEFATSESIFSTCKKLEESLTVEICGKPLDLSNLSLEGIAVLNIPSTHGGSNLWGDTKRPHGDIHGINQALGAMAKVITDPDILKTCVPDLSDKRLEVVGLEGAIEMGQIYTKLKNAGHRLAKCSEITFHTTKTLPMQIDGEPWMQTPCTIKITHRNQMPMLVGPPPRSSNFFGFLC

[12] = molecular target: T1, Diacylglycerol kinase alpha; test: Inhibition of DGKalpha expressed in 293T cell homogenates at 100 uM using DAG as substrate measured after 5 mins in presence of [gamma-32P]ATP by TLC analysis relative to control
[13] = molecular target: Diacylglycerol kinase alpha (Rattus norvegicus, UniProt P51556); test: Inhibition of rat FLAG-tagged DGKalpha expressed in HEK293T cells using DAG as substrate measured after 15 mins in presence of [gamma-32P]ATP by scintillation counting method
Chain of Diacylglycerol kinase alpha (Rattus norvegicus, UniProt P51556) (P51556 whole entry): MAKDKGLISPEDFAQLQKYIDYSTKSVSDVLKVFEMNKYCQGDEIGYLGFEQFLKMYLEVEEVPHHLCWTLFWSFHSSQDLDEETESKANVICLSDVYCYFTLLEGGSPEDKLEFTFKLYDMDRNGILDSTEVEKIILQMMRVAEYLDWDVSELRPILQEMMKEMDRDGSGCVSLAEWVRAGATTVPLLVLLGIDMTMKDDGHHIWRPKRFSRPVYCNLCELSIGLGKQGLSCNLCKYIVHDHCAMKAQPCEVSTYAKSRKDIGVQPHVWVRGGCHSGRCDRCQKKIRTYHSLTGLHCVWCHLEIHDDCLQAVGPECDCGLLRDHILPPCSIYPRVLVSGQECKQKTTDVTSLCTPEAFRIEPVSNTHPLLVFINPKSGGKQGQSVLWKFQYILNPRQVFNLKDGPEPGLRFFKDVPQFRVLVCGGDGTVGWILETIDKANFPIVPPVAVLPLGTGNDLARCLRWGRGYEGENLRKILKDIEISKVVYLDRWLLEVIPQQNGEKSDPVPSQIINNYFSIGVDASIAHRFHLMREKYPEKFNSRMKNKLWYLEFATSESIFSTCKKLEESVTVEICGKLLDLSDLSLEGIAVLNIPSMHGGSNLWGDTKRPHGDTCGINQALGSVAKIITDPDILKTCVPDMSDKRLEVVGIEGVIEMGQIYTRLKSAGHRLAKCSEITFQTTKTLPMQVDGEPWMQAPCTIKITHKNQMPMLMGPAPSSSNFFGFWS

[14] = molecular target: Diacylglycerol kinase zeta (Homo sapiens) (UniProt Q13574); test: Inhibition of DGKzeta (unknown origin) expressed in human 293T cells at 100 uM using DAG as substrate measured after 5 mins in presence of [gamma-32P]ATP by TLC analysis
Chain of Diacylglycerol kinase zeta (Homo sapiens) (Q13574 whole entry): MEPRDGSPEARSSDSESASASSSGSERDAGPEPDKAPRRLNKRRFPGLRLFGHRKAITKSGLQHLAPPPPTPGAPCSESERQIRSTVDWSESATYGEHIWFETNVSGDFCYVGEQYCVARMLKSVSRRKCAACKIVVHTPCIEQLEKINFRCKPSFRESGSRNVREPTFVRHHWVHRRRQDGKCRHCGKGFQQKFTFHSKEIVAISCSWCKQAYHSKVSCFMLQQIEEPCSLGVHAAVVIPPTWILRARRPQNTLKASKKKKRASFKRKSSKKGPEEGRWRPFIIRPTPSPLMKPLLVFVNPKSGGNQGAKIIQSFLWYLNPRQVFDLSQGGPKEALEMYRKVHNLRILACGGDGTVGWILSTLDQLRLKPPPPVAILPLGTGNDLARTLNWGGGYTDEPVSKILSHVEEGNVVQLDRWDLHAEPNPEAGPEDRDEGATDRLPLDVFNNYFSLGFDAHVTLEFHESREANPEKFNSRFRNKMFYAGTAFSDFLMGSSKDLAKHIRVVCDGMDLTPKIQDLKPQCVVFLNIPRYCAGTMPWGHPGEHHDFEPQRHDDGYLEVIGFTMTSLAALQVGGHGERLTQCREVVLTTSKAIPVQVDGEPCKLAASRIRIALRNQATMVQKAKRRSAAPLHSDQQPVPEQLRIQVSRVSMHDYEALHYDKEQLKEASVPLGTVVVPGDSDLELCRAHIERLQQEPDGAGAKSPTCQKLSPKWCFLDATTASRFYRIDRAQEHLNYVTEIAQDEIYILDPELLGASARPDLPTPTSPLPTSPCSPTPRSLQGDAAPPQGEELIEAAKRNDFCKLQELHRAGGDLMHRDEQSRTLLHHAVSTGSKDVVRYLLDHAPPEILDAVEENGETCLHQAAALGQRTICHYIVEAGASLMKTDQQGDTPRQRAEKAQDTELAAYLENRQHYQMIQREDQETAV
Outline: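 293T cells transiently transfected with the DGKζ plasmid or empty vector; homogenates collected 48 h later. Compound at 100 μM. Reaction run 5 min at 27 °C with saturating 1,2-dioleoyl-sn-glycerol, γ32P-ATP plus 25 μM unlabelled ATP, and MgCl2, at pH 8. Stopped with HCl, lipids extracted and separated by TLC, read by phosphorimaging. At least three experiments in triplicate.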

[15] = molecular target: T1, Diacylglycerol kinase alpha; test: Inhibition of DGKalpha in OKT3-induced human T cells harboring SAP siRNA assessed as restoration of TCR-induced NR4A3 upregulation at 10 uM after 4 hrs by RT-PCR analysis; type: cell-based; outline: as §2
[16] = Solubility of the compound in DMSO; type: physicochemical
[17] = molecular target: T1, Diacylglycerol kinase alpha; test: Inhibition of DGKalpha in OKT3-induced human T cells harboring SAP SiRNA assessed as restoration of restimulation-induced cell death at >=5 uM preincubated for 30 mins followed by OKT3 stimulation and measured 24 hrs post dose by propidium iodide staining based flow cytometry; outline: as §1

COc1ccccc1OCCCN1CCN(C(=O)c2ccc(=O)[nH]n2)CC1
Activity [1]: 67%

O=C(Cc1cn2ccsc2n1)N1CCN(C(c2ccccc2)c2ccccc2)CC1
Activity [1]: 64%

O=c1c2ccccc2[nH]c(=S)n1CCN1CCN(Cc2ccccc2)CC1
Activity [1]: 49%

CCCCCCCC(=O)OCCOC(=O)CCCCCCC [ETHYLENE GLYCOL DIOCTANOATE]
Ki [2]: 58 µM

Cc1nc2sccn2c(=O)c1CCN1CCC(=C(c2ccc(F)cc2)c2ccc(F)cc2)CC1 [RITANSERIN]
Ki [3]: 0.00071 µM
Activity [1]: 17%
Activity (T-cell): Non-Toxic
inhibition [4]: Active
inhibition [5]: Active
inhibition [6]: Active
IC50 [7]: 16.7 µM
inhibition (INH) [8]: Active
Activity (Jurkat): Non-Toxic
Activity [9]: inactive
inhibition [10]: Active

Cc1nc2sccn2c(=O)c1CCN1CCC(=C(c2ccccc2)c2ccc(F)cc2)CC1
IC50 [11]: 25 µM
Activity [1]: 27%
IC50 [2]: 3.8 µM
inhibition [12]: 68%
IC50 [7]: 19.7 to 19.8 µM
IC50 [13]: 20 µM
inhibition [14]: inactive

O=C(NCC(=O)N1CCN(C(c2ccccc2)c2ccccc2)CC1)c1ccco1
Activity [1]: 68%

COc1ccccc1CCN1CCC(CN(C)C(=O)C2=CCCCC2)CC1
Activity [1]: 57%

Cc1ccc2c(C(=O)CN3CCN(C(=O)c4ccco4)CC3)c(C)[nH]c2c1
inhibition [15]: Active
Activity [1]: 4%
inhibition [12]: 93%
Activity (T-cell): Non-Toxic
inhibition [4]: Active
inhibition [5]: Active
inhibition [6]: Active
IC50 [7]: 4.28 to 4.3 µM
inhibition (INH) [8]: Not Active
Activity (Jurkat): Non-Toxic
Activity [9]: inactive
inhibition [10]: Active
inhibition [14]: inactive

O=C(CN1CCC(n2nnc3ccccc32)CC1)N(C1CCCCC1)C1CCCCC1
solubility [16]: Insoluble

O=c1c2ccccc2[nH]c(=S)n1CCN1CCC(=C(c2ccc(F)cc2)c2ccc(F)cc2)CC1 [DIACYLGLYCEROL KINASE INHIBITOR II]
IC50 [11]: 18 µM
Activity [1]: 28%
inhibition [12]: 81%
IC50 [7]: 10.6 µM
inhibition [14]: inactive

O=C1C(=O)N(C2CCCC2)C(=O)N1CN1CCC(Cc2ccccc2)CC1
Activity [1]: 50%

O=C(CN1CCN(Cc2ccccc2)CC1)c1c[nH]c2ccccc12
Activity [1]: 72%

O=C1/C(=C\C=C\c2ccco2)SC(=S)N1NS(=O)(=O)c1ccccc1
IC50 [11]: 0.6 µM
inhibition [17]: Active
inhibition [6]: Active
inhibition (INH) [8]: Not Active
Activity (Jurkat): Toxic
Activity [9]: Active
inhibition [10]: Active

CC[C@H](C)[C@@H](OC(C)=O)[C@@H](C)C1=CC(=O)C2=C(O[C@]3(C)CC[C@H]4O[C@@H](C(C)(C)O)CC[C@]4(C)[C@H]3[C@@H]2O)C1=O [COCHLIOQUINONE A]
Ki [2]: 2.26 µM

O=C(CCCN1CCC(O)(c2ccc(Cl)cc2)CC1)c1ccc(F)cc1
Activity [1]: 62%

O=C(c1ccc(F)cc1)C1CCN(CCn2c(=O)[nH]c3ccccc3c2=O)CC1 [KETANSERIN]
Activity (T-cell): Non-Toxic
inhibition [4]: inactive
inhibition [6]: Active
inhibition (INH) [8]: Active
Activity (Jurkat): Non-Toxic
Activity [9]: inactive
inhibition [10]: Active

O=C1CC2(CCCC2)C(=O)N1CN1CCN(C(c2ccccc2)c2ccccc2)CC1
Activity [1]: 68%

COc1ccccc1N1CCN(CCCNc2cc(=O)n(C)c(=O)n2C)CC1
Activity [1]: 75%

C/C=C(\C)[C@@H](OC(C)=O)[C@@H](C)C1=CC(=O)C2=C(O[C@]3(C)CC[C@H]4O[C@@H](C(C)(C)O)CC[C@]4(C)[C@H]3[C@@H]2O)C1=O [STEMPHONE]
Ki [2]: 3.32 µM

O=C(Cn1cnc2sccc2c1=O)N1CCN(C(c2ccccc2)c2ccccc2)CC1
Activity [1]: 75%

Cc1nc2n(c(=O)c1CCN1CCC(c3noc4cc(F)ccc34)CC1)CCCC2 [RISPERIDONE]
solubility [16]: Insoluble

O=c1c2ccccc2[nH]c(=S)n1CCCN1CCN(c2cccc(Cl)c2)CC1
Activity [1]: 39%
